Assay results gathered from unrelated publications.
Lines come from different studies, so protocols differ.
Organism: Mycolicibacterium smegmatis
Observed: microbial growth

`NNC(=O)c1ccncc1` gave an MIC of over 200 µg/mL (broth dilution; ATCC607).
`CC1(C)S[C@@H]2[C@H](NC(=O)[C@H](N)c3ccccc3)C(=O)N2[C@H]1C(=O)O` gave an MIC of 50 µg/mL (resazurin; MC^2155; 24 h).
For `CC(C)=CCC/C(C)=C/CNCCCOC1C2CC3CC(C2)CC1C3` (stereo not drawn), the MIC was 6.2 µg/mL.
The MIC of `CCC(C)(C)C(=O)Oc1ccccc1C(=O)Nc1ncc([N+](=O)[O-])s1` is reported as over 25 µM (agar dilution; MC^2155).
`CNC(C)C1CCC(N)C(OC2C(N)CC(N)C(OC3OCC(C)(O)C(NC)C3O)C2O)O1` (stereo not drawn) gave an MIC of 1 µg/mL (broth dilution; 72 h).
`Nc1ccc(C(=O)O)c(O)c1` gave an MIC of 1.25 µg/mL (broth dilution; MC^2155).
With `CC[C@@H](CO)NCCN[C@@H](CC)CO` the MIC was 0.39 µg/mL (resazurin; ATCC607; 72 h).
`CC(C)=CCC/C(C)=C/COCCNC1C2CC3CC(C2)CC1C3` (stereo not drawn) has an MIC of 6.2 µg/mL.
The MIC of `NNC(=O)c1ccncc1` is reported as 1 µg/mL.
`CN[C@H](CC(C)C)C(=O)N[C@H]1C(=O)N[C@@H](CC(N)=O)C(=O)N[C@H]2C(=O)N[C@H]3C(=O)N[C@H](C(=O)N[C@H](C(=O)O)c4cc(O)cc(O)c4-c4cc3ccc4O)[C@H](O)c3ccc(c(Cl)c3)Oc3cc2cc(c3O[C@@H]2O[C@H](CO)[C@@H](O)[C@H](O)[C@H]2O[C@H]2C[C@](C)(N)[C@H](O)[C@H](C)O2)Oc2ccc(cc2Cl)[C@H]1O` has an MIC of 3.12 µg/mL (resazurin; ATCC607; 72 h).
`CC(C)=CCC/C(C)=C/CNCCOC(C)(C)C` gave an MIC of 50 µg/mL.
For `CO[C@H]1/C=C/O[C@@]2(C)Oc3c(C)c(O)c4c(O)c(c(/C=N/N5CCN(C)CC5)c(O)c4c3C2=O)NC(=O)/C(C)=C\C=C\[C@H](C)[C@H](O)[C@@H](C)[C@@H](O)[C@@H](C)[C@H](OC(C)=O)[C@@H]1C`, the MIC was over 25 µg/mL (agar dilution).
